Inhibition data for 79 compounds are collected here from PubChem BioAssay AID2152 (The Scripps Research Institute Molecular Screening Center, 2009).

Screen size: about 2,300 compounds; about 25 (1%) were called active. What follows is part of a selection rich in actives, with near analogues and random picks from the rest. Values without a mark were called inactive.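 Rule for the calls: active = mean inhibition over three replicate wells above the hit threshold derived in the earlier primary screen (cut at about 45% in these data); inactive = the rest.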

The test system of the assay is Hepatitis C virus core protein (core106 dimerization). Description: blockers of core106 self-association – biochemical, TR-FRET, triplicate, confirmation (AID 2152).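 Note: 0% = DMSO wells and 100% = unlabelled core106 competitor control.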 The note with it: TR-FRET GST-/Flag-core106 dimerization, HTRF; at 5 µM; hits give high values. The gist of the method: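 Material: GST- and Flag-tagged HCV core106 peptides, dimerization via antibody TR-FRET. Medium: HEPES/KF buffer, pH 7.45. Doses: one 5 µM dose, 0.5% DMSO. Times: 4 h incubation, 22.5 °C. Detection: TR-FRET, excitation 340 nm, emission 671 and 617 nm. Measure: percent inhibition from emission ratio. Controls: unlabelled core106 and DMSO wells.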
For orientation: In TR-FRET formats the signal depends on donor and acceptor labels being close together.
For the compound `CCOc1cc(/C=N\NC(=O)c2ccc(NC(=O)C(C)(C)C)cc2)ccc1OC(=O)c1cccc(C)c1`, the inhibition was -6.21%.

With `COc1cccc2cc(/C(C)=N/Nc3nc(-c4cc(C)ccc4C)cs3)c(=O)oc12`, the inhibition was 16.7%.

With `CCCN(CCC)C(=O)CC(c1ccc(F)cc1)c1ccco1` (centres undefined), the inhibition was -2.6%. Under `Cc1ccccc1N1C(S)=C(C#N)C(=O)NC1c1ccco1` (centres undefined) stands 9.88%. Under `COc1ccccc1/C=C/C=c1\sc2nc(=O)c(Cc3ccccc3)nn2c1=O` stands 46.4% (active); under `Cc1csc(SCC(=O)Nc2sc3c(c2C#N)CCC3)n1`, -4.85%.

Turning to `COc1ccc(/C=N\NS(=O)(=O)c2ccc(Cl)cc2)cc1COc1ccccc1[N+](=O)[O-]`, the inhibition is -7.14%. For the compound `O=c1cc(-c2ccccc2Cl)c2c([nH]1)CCC2`, the inhibition was -2.22%. For `C=C(NC(=O)C(=C)NC(=O)c1csc(C2=NC3c4csc(n4)C4NC(=O)c5csc(n5)C([C@@](C)(O)C(C)O)NC(=O)C5CSC(=N5)/C(=C\C)NC(=O)C(C(C)O)NC(=O)c5csc(n5)[C@]3(CC2)NC(=O)C(C)NC(=O)C(=C)NC(=O)C(C)NC(=O)C(C(C)CC)NC2C=Cc3c(C(C)O)cc(nc3C2O)C(=O)OC4C)n1)C(N)=O` (some centres undefined) the value was 47.5% (active); for `COc1ccc(-c2cc(OC(=O)c3ccc(F)cc3)c3c(C)oc(C)c3c(=O)c2)cc1`, 0.02%. Under `C=CCOc1ccc(-c2nc3c(c(=O)[nH]c(=O)n3Cc3ccccc3)n2CCCOC)cc1` stands 3%. For `CSc1nc(SCC(=O)NCc2ccco2)c2c3c(sc2n1)CN(C)CC3` the value was 20.1%; for `COc1ccc(C2=NN(C(=O)CSc3nc(=O)n4cccc(C)c4n3)C(c3ccc(C)cc3)C2)cc1` (centres undefined), 21.8%.

Regarding `CCCCc1nc2sc3c(SCC(=O)NCc4ccco4)ncnc3c2c2c1CCC2`, the inhibition is 52.8% (active). Under `COc1ccc(-n2c(-c3ccccc3)nc(=S)c3c2CCCC3)cc1` stands 33.8%; under `CC1(C)Cc2c(C#N)c(N3CCN(C(=O)c4ccccc4Cl)CC3)nc(-c3ccco3)c2CS1`, 16.3%; under `COc1ccc(C(=O)N/C(=C/c2cccc3ccccc23)C(=O)NCCc2c[nH]c3ccccc23)cc1OC`, -0.16%. Under `O=C(COc1ccc([N+](=O)[O-])cc1)Nc1nnc(-c2cccnc2)s1` stands 16.4%; under `Cc1ccc(C2C(C#N)=C(N)SC(N)=C2C#N)c(C)c1`, 58% (active); under `CC(C)(C)c1nnc2sc(SC/C(O)=C(\C#N)c3nc4ccccc4[nH]3)nn2c1=O`, 0.37%. For `O=C(OCC(=O)N1CCN(C(=O)c2ccco2)CC1)c1cc(-c2ccco2)nc2ccccc12` the value was 30.6%. Regarding `Cc1ccc(C)c(NC(=O)CSc2nc3nc(-c4cccs4)cc(C(F)(F)F)c3c(=O)[nH]2)c1`, the inhibition is 4.9%. In the case of `CC(=O)NS(=O)(=O)c1ccc(NC(=O)c2cc(-c3ccc(C)c(C)c3)nc3ccccc23)cc1`, the inhibition was 5.8%. For `Cc1ccc(O)c(N=CC2=C(O)c3ccccc3C2=O)c1` the value was 7.52%; for `COc1ccccc1CCNC(=O)c1cc(-c2ccccn2)nc2ccc(Br)cc12`, -9.45%. For `O=C1C2C3C=CC(C4CC34)C2C(=O)N1/N=C/c1ccc(-c2ccc(Cl)cc2[N+](=O)[O-])o1` (centres undefined) the value was -5.46%; for `COc1ccccc1C(CCN(Cc1cccs1)C(C)=O)c1ccco1` (centres undefined), -3.29%; for `Cc1oc(-c2ccc(F)cc2)cc1-c1nn2c(-c3ccoc3C)nnc2s1`, 20.6%. Under `O=C(NCc1ccco1)C1Cc2ccccc2CN1S(=O)(=O)c1ccccc1F` (centres undefined) stands 18.4%.

Take `COc1ccc(/C=C2\SC(=S)N(NC(=O)c3csc4c3CCCC4)C2=O)cc1`: the inhibition is -8.8%. Under `COc1ccc(/C=N/NC(=O)c2nn(-c3ccc(Cl)cc3)c(=O)c3c(N)scc23)cc1` stands 9.33%; under `COc1ccc(C2=NN(c3nc(-c4ccccc4)c(CC(=O)O)s3)C(c3ccco3)C2)cc1` (centres undefined), 51.3% (active); under `COc1ccc(C(=O)[C@H]2[C@H]3C(=O)N(c4ccc(C)cc4)C(=O)[C@H]3C3C=CC=NN32)cc1` (some centres undefined), 2.52%. Under `COc1ccc(-n2nc3cc(C)c(NC(=S)NC(=O)c4ccccc4C)cc3n2)cc1` stands 14.3%; under `Cc1ccc2nc(N3CCN(S(=O)(=O)c4ccc5c(c4)OCCO5)CC3)c(C#N)cc2c1`, 14.6%. For `CCOc1cc(/C=C2\C(=O)N(c3nc(-c4ccc(Br)cc4)cs3)N=C2c2ccccc2)ccc1O` the value was 58.1% (active).

For `Cc1ccccc1N1CC(C(=O)Nc2nnc(SCc3ccccn3)s2)CC1=O` (centres undefined), the inhibition was 0.24%.

In the case of `COc1cc(-c2cc(C(=O)OCC(=O)Nc3ccc4c(c3)OCO4)c3ccccc3n2)cc(OC)c1OC`, the inhibition was 4.02%. `O=c1[nH]c(C(Cl)Cl)nc2sc3c(c12)CCN(Cc1ccccc1)C3`: the inhibition was 14.3%. Under `O=C(CN1CCN(c2ccc(F)cc2)CC1)NC(=O)NCc1ccco1` stands -6.85%. Under `Cc1cc([N+](=O)[O-])cc2c1NC(c1ccccn1)C1CC=CC21` (centres undefined) stands 8.17%; under `O=C(COc1ccccc1)Nc1ccc(-c2nnc(-c3ccco3)o2)cc1`, 21.3%; under `Cc1c(C(=O)Nc2ccc(Cl)cc2)c2ccccn2c1C(=O)c1ccc([N+](=O)[O-])cc1`, -5.31%.

On to `Cc1ccc(NC(=O)c2cc(-c3ccc(C)o3)nc3ccccc23)cc1`, for which the inhibition was -0.19%. Under `COc1ccc(NC(=O)NNC(=O)COc2ccc3cc(Br)ccc3c2)c(OC)c1` stands 0.29%; under `CC(C)Cc1nc(N2CCN(C(=O)c3ccco3)CC2)c(C#N)c2c1CCC2`, -9.13%; under `CN(Cc1ccccc1)C(=O)C1CCN(S(=O)(=O)c2ccc3nc4c(c(C(=O)O)c3c2)CCCC4)CC1`, 3.04%. Under `Cc1cc(Cl)ccc1OC(C)C(=O)Nc1ccc(S(=O)(=O)Nc2cnc3ccccc3n2)cc1` (centres undefined) stands -3.49%; under `Cc1cccc(N2CC(C(=O)Nc3nnc(SCc4ccccn4)s3)CC2=O)c1` (centres undefined), 21.3%.

`Cc1ccc(-c2cc(C(F)F)n3ncc(C(=O)Nc4c(C)nn(Cc5ccccc5Cl)c4C)c3n2)cc1`: the inhibition is 0.26%. For `Cc1ccc2nc(C)cc(C(=O)OCC(=O)c3ccc(Cl)c([N+](=O)[O-])c3)c2c1` the value was -4.97%.

Regarding `Cc1cc(Br)c2nc3c(c(C(=O)O)c2c1)CCCCC3`, the inhibition is 46.4% (active). For `O=C(Nc1ccc2c(c1)OCO2)c1cc(-c2cccnc2)nc2ccccc12` the value was -0.48%. For `CCN(CC(=O)Nc1c(F)cccc1F)C(=O)c1cccc(-n2cccc2)c1` the value was 3.91%. For `COc1ccc(NS(=O)(=O)c2ccc(O)c(NC(=O)c3cc4c(C)nn(-c5ccc(F)cc5)c4s3)c2)cc1` the value was -2.83%.

As to `CS(=O)(=O)N1CCc2cc(-c3csc(NC(=O)C(c4ccccc4)c4ccccc4)n3)ccc21`, the inhibition was -5%. Under `COc1ccccc1NS(=O)(=O)c1cc(NC(=O)Nc2ccc(Cl)cc2Cl)ccc1N1CCCCC1` stands -5.21%; under `COC(=O)c1ccc(Oc2coc3cc(OCc4cnn(-c5ccccc5)c4)ccc3c2=O)cc1`, -4.6%; under `O=C(/C=C\c1ccc2c(c1)OCO2)Nc1c2c(nn1-c1ccc(Cl)cc1)CSC2`, -1.47%.

With `CCN(CC)c1ccc(/C=N/NC(=O)Cc2nnc(NC(=O)Nc3ccccc3)s2)cc1`, the inhibition is -1.4%.

Turning to `NC(=O)c1ccsc1NC(=O)COC(=O)/C=C/c1ccc([N+](=O)[O-])cc1`, the inhibition is 7.73%.

As to `O=c1nc2s/c(=C\c3ccco3)c(=O)n2nc1Cc1ccc(F)cc1`, the inhibition is 14.3%. For `O=C(c1ccco1)N1CCN(c2nc(C3CC3)nc3c2nnn3Cc2ccccc2Cl)CC1` the value was -2.25%; for `O=C(NCc1ccco1)C(c1ccco1)N(C(=O)Cn1nnc2ccccc21)c1ccc2c(c1)CCC2` (centres undefined), 6.56%. Under `COc1ccc(C=O)cc1COc1ccc(F)cc1F` stands -6.06%. For `N#Cc1c(-c2ccco2)cc(-c2ccccn2)nc1N` the value was 3.09%; for `COc1ccccc1/C=c1\sc2nc(-c3ccco3)nn2c1=O`, 8.15%.

With `Cc1cc(C(=O)OCC(=O)c2cccc([N+](=O)[O-])c2)c2cccc(C)c2n1`, the inhibition is 13.6%. Under `O=C(COC(=O)c1ccccc1Oc1ccccc1)NCc1ccco1` stands -1.91%; under `O=C(Nc1ccc(N2CCCC2)c(Cl)c1)c1cccc(-c2cc3ccccc3oc2=O)c1`, -5.08%. Under `CCn1cc([N+](=O)[O-])c(C(=O)N2N=C(c3cccc4ccccc34)CC2c2ccccc2O)n1` (centres undefined) stands 7.15%. For `Cc1cc(C)c2nc(-c3ccccn3)cc(C(=O)Nc3ccc(S(=O)(=O)Nc4cc(C)on4)cc3)c2c1` the value was 14.4%. As to `COC(=O)/C=c1/s/c(=C(\C#N)C(=O)NCc2ccco2)n(-c2ccc(C)cc2)c1=O`, the inhibition is -4.05%. Under `Cc1sccc1C1C(C#N)=C(N)SC(N)=C1C#N` stands 32.6%; under `N#Cc1c(-c2cccc(F)c2)cc(-c2ccccc2)nc1Br`, 9.78%; under `O=C(c1cc(-c2ccccn2)nc2ccc(Br)cc12)N1CCN(S(=O)(=O)c2ccccc2)CC1`, 17%. Under `Cc1oc(-c2ccc(Cl)cc2)cc1-c1nn2c(-c3ccoc3C)nnc2s1` stands 52.5% (active); under `CC(C)(C)C(=O)COC(=O)c1c2c(nc3ccccc13)CCC2`, -3.89%; under `CCCN(CCC)C(=O)c1cc(-c2ccc3c(c2)OCO3)nc2ccccc12`, -2.46%.

Usually inhibition stands for the relative decrease from the control value, in per cent.
